By IC50 is commonly meant the concentration that gives 50% inhibition. A lower IC50 goes with inhibition by little substance. In general, T/C refers to the result in the treated group divided by that in the control group, in per cent.

Activity calls are given as the source filed them. The rule behind the calls is not given here.

Assay [1] can be described thus: Inhibit growth of KB cells by 50%. It counts as functional, cell-based. The conditions noted are these: Homo sapiens.
The test system of assay [2] is P388. Description: Tested in vivo for the antitumor activity against P388 in mice after intraperitoneal administration of 100 mg/kg dose; T/C= treated/control. In kind it is functional, Mus musculus.
Assay [3] concerns P388. Description: Tested in vivo for the antitumor activity against P388 in mice after intraperitoneal administration of 200 mg/kg dose; T/C= treated/control. In kind it is functional, Mus musculus.
Assay [4] deals with FM3A. Put plainly: Inhibit growth of FM3A cells by 50%. In kind it is functional, cell-based. The following applies: Mus musculus. In outline:
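FM3A cells were grown in ES medium with 2% heat-inactivated FBS at 37 °C under 5% CO2, seeded at about 5 × 10^4 cells/mL, and exposed to a range of drug concentrations. Cells were counted electronically after 48 h. IC50 is the concentration that reduces growth rate by 50% of control.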

The subject of assay [5] is P388. Description: Tested in vivo for the antitumor activity against P388 leukemia cells in mice after intraperitoneal administration of 400 mg/kg dose; T/C= treated/control. In kind it is functional, Mus musculus.
Assay [6] has as its system FM3A. Put plainly: Ability to induce dNTP pool imbalance at 41 uM dose was tested; significant imbalance in the intracellular dNTP pool in FM3A cells. It counts as functional, cell-based. The conditions noted are these: Mus musculus.
For assay [7], the system named is P388. Description: Compound was tested in vivo for the antitumor activity against P388 in mice after intraperitoneal administration of 6.3 mg/kg dose; T/C= treated/control. It counts as functional, Mus musculus.
Assay [8] has as its system P388. Put plainly: Compound was tested in vivo for the antitumor activity against P388 leukemia cells in mice after intraperitoneal administration of 100 mg/kg dose; T/C= treated/control. It counts as functional, Mus musculus.
Assay [9] relates to P388. Description: Compound was tested in vivo for the antitumor activity against P388 in mice after intraperitoneal administration of 25 mg/kg dose; T/C= treated/control. In kind it is functional, Mus musculus.
The subject of assay [10] is FM3A. Put plainly: Ability to induce dNTP pool imbalance at 15.0 uM dose was tested; significant imbalance in the intracellular dNTP pool in FM3A cells. The following applies: Mus musculus.
The subject of assay [11] is P388. The conditions noted are these: Mus musculus.
The test system of assay [12] is P388. Put plainly: Compound was tested in vivo for the antitumor activity against P388 in mice after intraperitoneal administration of 50 mg/kg dose; T/C= treated/control. It counts as functional, Mus musculus.
The subject of assay [13] is FM3A. Description: Ability to induce dNTP pool imbalance at 7.3 uM dose was tested; significant imbalance in the intracellular dNTP pool in FM3A cells. The conditions noted are these: Mus musculus.
The subject of assay [14] is FM3A. Description: Ability to induce dNTP pool imbalance at 16.4 uM dose was tested; significant imbalance in the intracellular dNTP pool in FM3A cells. The following applies: Mus musculus.
Assay [15] deals with FM3A. Put plainly: Compound''s ability to induce dNTP pool imbalance at 6.1 uM dose was tested; significant imbalance in the intracellular dNTP pool in FM3A cells. It counts as functional, cell-based. The following applies: Mus musculus.
For assay [16], the system named is P388. Description: Compound was tested in vivo for the antitumor activity against P388 leukemia cells in mice after intraperitoneal administration of 40 mg/kg dose; T/C= treated/control. It counts as functional, Mus musculus.
Assay [17] relates to P388. Put plainly: Compound was tested in vivo for the antitumor activity against P388 in mice after intraperitoneal administration of 10 mg/kg dose; T/C= treated/control. In kind it is functional, Mus musculus.
In assay [18] the test system is FM3A. Put plainly: Ability to induce dNTP pool imbalance at 3.5 uM dose was tested; significant imbalance in the intracellular dNTP pool in FM3A cells. The conditions noted are these: Mus musculus.
Assay [19] relates to P388. Put plainly: Compound was tested in vivo for the antitumor activity against P388 in mice after intraperitoneal administration of 20 mg/kg dose; T/C= treated/control. It counts as functional, Mus musculus.
Assay [20] deals with P388. Put plainly: Compound was tested in vivo for the antitumor activity against P388 in mice after intraperitoneal administration of 400 mg/kg dose; T/C= treated/control. In kind it is functional, Mus musculus.
Assay [21] concerns FM3A. Description: Ability to induce dNTP pool imbalance at 9.0 uM dose was tested; significant imbalance in the intracellular dNTP pool in FM3A cells. The following applies: Mus musculus.
The subject of assay [22] is P388. Description: Compound was tested in vivo for the antitumor activity against P388 in mice after intraperitoneal administration of 2.5 mg/kg dose; T/C= treated/control. It counts as functional, Mus musculus.
The test system of assay [23] is P388. Put plainly: Compound was tested in vivo for the antitumor activity against P388 in mice after intraperitoneal administration of 0.6 mg/kg dose; T/C= treated/control. In kind it is functional, Mus musculus.
In assay [24] the test system is P388. Description: Compound was tested in vivo for the antitumor activity against P388 leukemia cells in mice after intraperitoneal administration of 5 mg/kg dose; T/C= treated/control. It counts as functional, Mus musculus.
The subject of assay [25] is P388. Description: Compound was tested in vivo for the antitumor activity against P388 leukemia cells in mice after intraperitoneal administration of 25 mg/kg dose; T/C= treated/control. In kind it is functional, Mus musculus.
Assay [26] concerns P388. Put plainly: Compound was tested in vivo for the antitumor activity against P388 in mice after intraperitoneal administration of 12.5 mg/kg dose; T/C= treated/control. In kind it is functional, Mus musculus.
Assay [27] relates to FM3A. Put plainly: Ability to induce dNTP pool imbalance at 7.9 uM dose was tested; significant imbalance in the intracellular dNTP pool in FM3A cells. The following applies: Mus musculus.
Assay [28] has as its system P388. Put plainly: Compound was tested in vivo for the antitumor activity against P388 leukemia cells in mice after intraperitoneal administration of 12.5 mg/kg dose; T/C= treated/control.
For assay [29], the system named is P388. Description: Compound was tested in vivo for the antitumor activity against P388 in mice after intraperitoneal administration of 3.1 mg/kg dose; T/C= treated/control. It counts as functional, Mus musculus.

Take `CC(C)c1ccc(CCCCCCCCc2ccc(C(C)C)cc(=O)c2O)c(O)c(=O)c1`: the IC50 in assay [1] amounted to 4300 nM; in assay [4], 900 nM. The T/C in assay [2] was found to be 107%; in [3], 110%; in assay [5] it was 110%. Further, the Imbalance entry in assay [6] is reported as “significant imbalance in the intracellular dNTP pool in FM3A cells”.
Consider `CC(C)c1ccc(CCc2ccc(C(C)C)cc(=O)c2O)c(O)c(=O)c1`, for which the results for the IC50 in assay [1] and in assay [4] were 8000 nM and 1200 nM, respectively. The T/C is 121% in [7], 165% in assay [8] and 150% in [9]. For the same compound, in assay [10], the Imbalance result is “significant imbalance in the intracellular dNTP pool in FM3A cells”.
As to `COc1ccc(C(c2ccc(C(C)C)cc(OC)c2=O)c2ccc(C(C)C)cc(OC)c2=O)cc1`, the IC50 in [1] is 114000 nM; in assay [4], 14100 nM. The T/C result in assay [11] is “inactive”.
As for `CC(C)c1ccc(CCCCCCc2ccc(C(C)C)cc(=O)c2O)c(O)c(=O)c1`, the IC50 in [1] is 1500 nM; in assay [4], 900 nM. In addition, the T/C was found to be 128% in [2]; 80% in [3]; 137% in assay [12]; 70% in assay [5]; 110% in [9]. The Imbalance entry in assay [13] is reported as “significant imbalance in the intracellular dNTP pool in FM3A cells”.
`CC(C)c1ccc(SCCSc2ccc(C(C)C)cc(=O)c2O)c(O)c(=O)c1`: the IC50 stood at 1600 nM in [1] and 4800 nM in assay [4]. Also, the T/C in assay [2] is recorded as 151%; in assay [3], 171%; in assay [5], 80%. In addition, the Imbalance result in assay [14] was “significant imbalance in the intracellular dNTP pool in FM3A cells”.
`CC(C)c1cccc(=O)c(O)c1` [HINOKITIOL]: the IC50 in [1] stood at 3500 nM; in assay [4], 1100 nM. Besides, the T/C entry in [5] (Mus musculus) is “inactive”. Besides, in assay [6], the Imbalance entry was “significant imbalance in the intracellular dNTP pool in FM3A cells”.
Regarding `CCOC(c1ccc(OC)cc1)c1ccc(C(C)C)cc(=O)c1O` (stereo not given), the results for the IC50 in assay [1] and in [4] were 1600 nM and 1100 nM, respectively. The T/C in assay [3] and in assay [5] was 140% each time. In addition, in [15], the Imbalance entry was “significant imbalance in the intracellular dNTP pool in FM3A cells”.
In the case of `COc1ccc(C(c2oc(CO)cc(=O)c2O)c2oc(CO)cc(=O)c2O)cc1`, the IC50 in assay [1] and in [4] was greater than 249000 nM each time. Moreover, the T/C result in assay [11] is “inactive”.
In assay [1], `CC(C)c1ccc(SCCCSc2ccc(C(C)C)cc(=O)c2O)c(O)c(=O)c1` had an IC50 of 1600 nM. Also, the values for the T/C in [2], in [3] and in [5] were 93%, 131% and 169%, respectively.
With `CC(C)c1ccc(COCc2ccc(C(C)C)cc(=O)c2O)c(O)c(=O)c1`, the T/C in assay [16] was 156%; in [17] it was 164%; in assay [19] it was 186%. The IC50 in assay [1] is 6200 nM; in assay [4], 80 nM. For the same compound, in [18], the Imbalance result is “significant imbalance in the intracellular dNTP pool in FM3A cells”.
For `CC(C)c1ccc(CCCCCCCCCCCCc2ccc(C(C)C)cc(=O)c2O)c(O)c(=O)c1`, the IC50 in assay [1] stood at 27300 nM; in assay [4], 1300 nM. In addition, the T/C in assay [2] is 106%; in [3], 107%; in [20], 105%. The Imbalance entry in assay [6] is reported as “significant imbalance in the intracellular dNTP pool in FM3A cells”.
Regarding `CC(C)C1=CC(=O)C(=O)/C(=C2/C=CC(C(C)C)=CC(O)=C2O)C=C1`, the IC50 in assay [1] came to 9500 nM; in assay [4], 3700 nM. Besides, the T/C came out at 171% in assay [12], 143% in assay [8] and 152% in [9]. The Imbalance entry in assay [6] is on record as “significant imbalance in the intracellular dNTP pool in FM3A cells”.
`Oc1cccc2cccnc12` [OXYQUINOLINE]: the values for the IC50 in [1] and in assay [4] were less than 2100 nM and 2100 nM, respectively. This compound also had a T/C in assay [2] of 92%. In assay [6], the Imbalance entry is recorded as “significant imbalance in the intracellular dNTP pool in FM3A cells”.
On to `COc1ccc(C(c2ccc(C(C)C)cc(=O)c2O)c2ccc(C(C)C)cc(=O)c2O)cc1`, for which the IC50 was determined as 1100 nM in assay [1] and 400 nM in assay [4]. For the same compound, the Imbalance entry in assay [21] was “significant imbalance in the intracellular dNTP pool in FM3A cells”. Moreover, the T/C is recorded as 134% in assay [22], 127% in [23] and 173% in assay [24].
Regarding `CC(C)c1ccc(Cc2ccc(C(C)C)cc(=O)c2O)c(O)c(=O)c1`, the values for the IC50 in [1] and in assay [4] were less than 900 nM and 1000 nM, respectively. Further, the results for the T/C in [25], in [7] and in assay [26] were 123%, 137% and 152%, respectively. In addition, in [27], the Imbalance result is recorded as “significant imbalance in the intracellular dNTP pool in FM3A cells”.
For the compound `COc1ccc(C(c2ccc3cccnc3c2O)c2ccc3cccnc3c2O)cc1`, the values for the T/C in assay [28], in assay [7] and in assay [29] were 164%, 128% and 111%, respectively. Further, the IC50 is less than 700 nM in [1] and 10 nM in assay [4]. In addition, the Imbalance entry in assay [6] was “significant imbalance in the intracellular dNTP pool in FM3A cells”.

The record behind these values is ChEMBL document CHEMBL1126143, “Synthesis and antitumor activity of tropolone derivatives. 7. Bistropolones containing connecting methylene chains” (J Med Chem, 1992).
